Laboratory results taken from ChEMBL document CHEMBL1152452, “Modifications incorporated in CpG motifs of oligodeoxynucleotides lead to antagonist activity of toll-like receptors 7 and 9” (2009).
Activity calls are given as the source filed them. No cut-off for these calls is given here.

Experiments:
Mus musculus [1] = assay: Immunostimulatory activity in C57BL/6 mouse assessed as induction of MIP-1alpha level in serum at 2 mg/kg, sc after 2 hrs by Luminex multiplex assay; assay type: functional, organism-based; set-up: dose 2 mg/kg
Procedure, shortened: (§1)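 Female C57BL/6 mice, 5–6 weeks old, n = 3, received a single 2 mg/kg subcutaneous ODN injection in the right flank. Blood was taken by retro-orbital bleeding 2 h later. Naive mice served as baseline. Representative of three experiments.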

Mus musculus [2] = assay: Immunostimulatory activity in C57BL/6 mouse assessed as induction of KC level in serum at 2 mg/kg, sc after 2 hrs by Luminex multiplex assay; assay type: functional, organism-based; set-up: dose 2 mg/kg; procedure, shortened: as §1
[3] = molecular target: T1, Toll-like receptor 9 (Mus musculus) (UniProt Q9EQU3); assay: Activation of mouse TLR9 expressed in HEK293 cells assessed as NF-kappaB level at 0.3 ug/mL after 18 hrs by reporter gene assay; assay type: cell-based
T1 sequence (whole entry): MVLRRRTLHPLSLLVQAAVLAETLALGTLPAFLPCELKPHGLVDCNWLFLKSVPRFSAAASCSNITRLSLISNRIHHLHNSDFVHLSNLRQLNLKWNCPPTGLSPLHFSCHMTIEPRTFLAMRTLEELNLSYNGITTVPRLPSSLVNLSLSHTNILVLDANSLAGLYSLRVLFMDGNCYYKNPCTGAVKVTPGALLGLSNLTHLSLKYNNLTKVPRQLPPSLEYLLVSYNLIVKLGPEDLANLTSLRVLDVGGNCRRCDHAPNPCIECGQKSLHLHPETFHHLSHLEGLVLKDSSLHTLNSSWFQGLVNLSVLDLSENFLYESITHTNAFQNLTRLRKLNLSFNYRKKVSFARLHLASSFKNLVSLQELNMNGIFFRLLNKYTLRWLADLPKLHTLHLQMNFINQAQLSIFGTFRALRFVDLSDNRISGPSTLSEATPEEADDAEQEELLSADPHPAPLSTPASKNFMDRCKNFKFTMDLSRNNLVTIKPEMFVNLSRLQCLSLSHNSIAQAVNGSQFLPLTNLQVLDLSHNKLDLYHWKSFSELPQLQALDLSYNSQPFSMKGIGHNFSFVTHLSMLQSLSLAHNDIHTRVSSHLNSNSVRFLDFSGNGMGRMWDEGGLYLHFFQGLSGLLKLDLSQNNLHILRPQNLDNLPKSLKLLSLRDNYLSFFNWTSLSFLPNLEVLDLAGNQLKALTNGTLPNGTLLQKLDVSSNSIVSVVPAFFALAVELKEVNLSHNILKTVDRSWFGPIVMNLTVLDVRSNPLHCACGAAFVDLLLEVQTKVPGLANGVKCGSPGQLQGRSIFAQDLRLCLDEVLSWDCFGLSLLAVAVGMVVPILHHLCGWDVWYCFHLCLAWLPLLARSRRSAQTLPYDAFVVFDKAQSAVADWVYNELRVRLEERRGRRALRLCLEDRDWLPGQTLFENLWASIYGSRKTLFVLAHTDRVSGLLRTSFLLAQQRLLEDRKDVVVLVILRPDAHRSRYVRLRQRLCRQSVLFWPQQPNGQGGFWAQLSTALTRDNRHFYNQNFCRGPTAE
Procedure, shortened: (§2)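 HEK293 cells stably expressing mouse TLR9 were transiently transfected with a SEAP reporter for 6 h, then stimulated with ODN at 0.1, 0.3 or 1 μg/mL for 18 h. Reporter expression is given as fold change in NF-κB activity over medium. Representative of two independent experiments.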

[4] = molecular target: T1, Toll-like receptor 9 (Mus musculus); assay: Activation of mouse TLR9 expressed in HEK293 cells assessed as NF-kappaB level at 1 ug/mL after 18 hrs by reporter gene assay; assay type: cell-based; procedure, shortened: as §2
Splenocyte [5] = assay: Inhibition of 5'-CTATCTGACGTTCTCTGT-3'-induced IL12 secretion in C57BL/6 mouse splenocytes at 4 ug/ml after 24 hrs by sandwich ELISA; assay type: functional, cell-based
Procedure, shortened: (§3)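 Splenocytes from 5–8-week C57BL/6 mice, 5 × 10^6 cells/mL in RPMI complete medium, were co-incubated with the TLR9 agonist ODN (1 µg/mL) plus test ODN at 1 or 4 µg/mL, or over a concentration series, at 37 °C for 24 h. Supernatant IL-12 or IL-6 was measured by sandwich ELISA. Runs were done in duplicate, with three independent experiments.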

Splenocyte [6] = assay: Immunostimulatory activity in C57BL/6 mouse splenocytes assessed as induction of IL12 secretion at 2 to 10 ug/ml after 24 hrs by sandwich ELISA; assay type: functional, cell-based
Procedure, shortened: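 C57BL/6 splenocytes (mice 5–8 weeks) at 5 × 10^6 cells/mL in RPMI complete medium. ODNs dissolved in PBS were added and the cells incubated at 37 °C for 24 h. Supernatant IL-12 or IL-6 was measured by sandwich ELISA. Runs were done two or three times, in duplicate per concentration.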

Mus musculus [7] = assay: Immunostimulatory activity in C57BL/6 mouse assessed as inhibition of 5'-CTATCTGACGTTCTCTGT-3'-induced TNFalpha production in serum at 2 mg/kg, sc administered 24 hrs prior to 5'-CTATCTGACGTTCTCTGT-3' challenge measured after 2 hrs by Luminex multiplex assay; assay type: functional, organism-based; set-up: dose 2 mg/kg
Procedure, shortened: (§4)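 C57BL/6 mice received 2 mg/kg ODN sc in one flank. After 24 h, the TLR9 agonist ODN was given at 0.5 mg/kg sc in the opposite flank. Blood was drawn 2 h later and serum cytokines/chemokines were quantified by Luminex multiplex assay. Percent inhibition was taken against the agonist alone. Representative of three experiments.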

[8] = molecular target: T1, Toll-like receptor 9 (Mus musculus); assay: Activation of mouse TLR9 expressed in HEK293 cells assessed as NF-kappaB level at 0.1 ug/mL after 18 hrs by reporter gene assay; assay type: cell-based; procedure, shortened: as §2
J774 [9] = assay: Inhibition of 5'-CTATCTGACGTTCTCTGT-3'-activated NF-kappaB activity in mouse J774 cells at 2.5 ug/ml after 1 hr by EMSA; assay type: cell-based
Procedure, shortened: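 J774 murine macrophages were grown in DMEM with 10% FBS and antibiotics, plated at 5 × 10^6 cells/well, and co-incubated for 1 h with the agonist ODN (0.5 µg/mL) and test ODN (2.5 µg/mL). Nuclear extracts were prepared and NF-κB binding was analysed by EMSA on native polyacrylamide gels with autoradiography.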

Mus musculus [10] = assay: Immunostimulatory activity in C57BL/6 mouse assessed as inhibition of 5'-CTATCTGACGTTCTCTGT-3'-induced KC production in serum at 2 mg/kg, sc administered 24 hrs prior to 5'-CTATCTGACGTTCTCTGT-3' challenge measured after 2 hrs by Luminex multiplex assay; assay type: functional, organism-based; set-up: dose 2 mg/kg; procedure, shortened: as §4
J774 [11] = assay: Activation of NF-kappaB in mouse J774 cells at 2.5 ug/ml after 1 hr by EMSA; assay type: cell-based
Procedure, shortened: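 Murine J774 macrophages in DMEM with 10% FBS and antibiotics, plated at 5×10^6 cells/well. ODNs were given alone or together for 1 h. For inhibition, the agonist ODN at 0.5 μg/mL was co-incubated with the modified ODN at 2.5 μg/mL. Nuclear extracts were resolved by EMSA on native polyacrylamide gels and read by autoradiography.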

Splenocyte [12] = assay: Inhibition of 5'-CTATCTGACGTTCTCTGT-3'-induced IL6 secretion in C57BL/6 mouse splenocytes at 4 ug/ml after 24 hrs by sandwich ELISA; assay type: functional, cell-based; procedure, shortened: as §3

Row | Activity [3] | Activity [4] | Activity [8] | Compound | Activity (Mus musculus [1]) | Activity (Mus musculus [2]) | Activity (Splenocyte [5]) | Activity (Splenocyte [6]) | Activity (Mus musculus [7]) | Activity (J774 [9]) | Activity (Mus musculus [10]) | Activity (J774 [11]) | Activity (Splenocyte [12])
1 | inactive | inactive | inactive | Cc1cn([C@@H]2O[C@H](COP(=O)(S)O[C@H]3C[C@H](n4ccc(N)nc4=O)O[C@@H]3COP(=O)(S)O[C@H]3C[C@H](n4cc(C)c(=O)[nH]c4=O)O[C@@H]3COP(=O)(S)O[C@H]3C[C@H](n4ccc(N)nc4=O)O[C@@H]3COP(=O)(S)O[C@H]3C[C@H](n4cc(C)c(=O)[nH]c4=O)O[C@@H]3COP(=O)(S)O[C@H]3C[C@H](n4cc(C)c(=O)[nH]c4=O)O[C@@H]3COP(=O)(S)O[C@H]3C[C@H](n4cnc5c(=O)[nH]c(N)nc54)O[C@@H]3COP(=O)(S)O[C@H]3C[C@H](n4ccc(N)nc4=O)O[C@@H]3COP(=O)(S)O[C@H]3C[C@H](n4cnc5c(N)ncnc54)O[C@@H]3COP(=O)(S)O[C@H]3C[C@H](n4cnc5c(=O)[nH]c(N)nc54)O[C@@H]3COP(=O)(S)O[C@H]3C[C@H](n4cc(C)c(=O)[nH]c4=O)O[C@@H]3COP(=O)(S)O[C@H]3C[C@H](n4ccc(N)nc4=O)O[C@@H]3COP(=O)(S)O[C@H]3C[C@H](n4cc(C)c(=O)[nH]c4=O)O[C@@H]3COP(=O)(S)O[C@H]3C[C@H](n4cnc5c(N)ncnc54)O[C@@H]3COP(=O)(S)O[C@H]3C[C@H](n4cc(C)c(=O)[nH]c4=O)O[C@@H]3COP(=O)(S)O[C@@H]3C[C@@H](n4ccc(N)nc4=O)O[C@H]3CO)[C@@H](OP(=O)(S)OC[C@H]3O[C@@H](n4cnc5c(=O)[nH]c(N)nc54)C[C@@H]3OP(=O)(S)OC[C@H]3O[C@@H](n4cc(C)c(=O)[nH]c4=O)C[C@@H]3O)[C@H]2O)c(=O)[nH]c1=O (some centres not stated) | inactive | inactive | Active | Active | Active | Active | Active | inactive | Active
2 | inactive | inactive | inactive | COC1[C@H](n2cnc3c(=O)[nH]c(N)nc32)O[C@H](COP(=O)(S)O[C@H]2C[C@H](n3cc(C)c(N)nc3=O)O[C@@H]2COP(=O)(S)O[C@H]2C[C@H](n3cnc4c(N)ncnc43)O[C@@H]2COP(=O)(S)O[C@H]2C[C@H](n3cnc4c(=O)[nH]c(N)nc43)O[C@@H]2COP(=O)(S)O[C@H]2C[C@H](n3cc(C)c(=O)[nH]c3=O)O[C@@H]2COP(=O)(S)O[C@H]2C[C@H](n3ccc(N)nc3=O)O[C@@H]2COP(=O)(S)O[C@H]2C[C@H](n3cc(C)c(=O)[nH]c3=O)O[C@@H]2COP(=O)(S)O[C@H]2C[C@H](n3cnc4c(N)ncnc43)O[C@@H]2COP(=O)(S)O[C@H]2C[C@H](n3cc(C)c(=O)[nH]c3=O)O[C@@H]2COP(=O)(S)O[C@H]2C[C@H](n3ccc(N)nc3=O)O[C@@H]2CO)[C@H]1OP(=O)(S)OC[C@H]1O[C@@H](n2cc(C)c(=O)[nH]c2=O)C[C@@H]1OP(=O)(S)OC[C@H]1O[C@@H](n2cc(C)c(=O)[nH]c2=O)C[C@@H]1OP(=O)(S)OC[C@H]1O[C@@H](n2ccc(N)nc2=O)C[C@@H]1OP(=O)(S)OC[C@H]1O[C@@H](n2cc(C)c(=O)[nH]c2=O)C[C@@H]1OP(=O)(S)OC[C@H]1O[C@@H](n2ccc(N)nc2=O)C[C@@H]1OP(=O)(S)OC[C@H]1O[C@@H](n2cc(C)c(=O)[nH]c2=O)C[C@@H]1OP(=O)(S)OC[C@H]1O[C@@H](n2cnc3c(=O)[nH]c(N)nc32)C[C@@H]1OP(=O)(S)OC[C@H]1O[C@@H](n2cc(C)c(=O)[nH]c2=O)C[C@@H]1O (some centres not stated) | inactive | inactive | – | Active | Active | Active | Active | inactive | –
3 | inactive | inactive | inactive | COC1[C@H](n2cc(C)c(N)nc2=O)O[C@H](COP(=O)(S)O[C@H]2C[C@H](n3cnc4c(N)ncnc43)O[C@@H]2COP(=O)(S)O[C@H]2C[C@H](n3cnc4c(=O)[nH]c(N)nc43)O[C@@H]2COP(=O)(S)O[C@H]2C[C@H](n3cc(C)c(=O)[nH]c3=O)O[C@@H]2COP(=O)(S)O[C@H]2C[C@H](n3ccc(N)nc3=O)O[C@@H]2COP(=O)(S)O[C@H]2C[C@H](n3cc(C)c(=O)[nH]c3=O)O[C@@H]2COP(=O)(S)O[C@H]2C[C@H](n3cnc4c(N)ncnc43)O[C@@H]2COP(=O)(S)O[C@H]2C[C@H](n3cc(C)c(=O)[nH]c3=O)O[C@@H]2COP(=O)(S)O[C@H]2C[C@H](n3ccc(N)nc3=O)O[C@@H]2CO)[C@H]1OP(=O)(S)OC[C@H]1O[C@@H](n2cnc3c(=O)[nH]c(N)nc32)C[C@@H]1OP(=O)(S)OC[C@H]1O[C@@H](n2cc(C)c(=O)[nH]c2=O)C[C@@H]1OP(=O)(S)OC[C@H]1O[C@@H](n2cc(C)c(=O)[nH]c2=O)C[C@@H]1OP(=O)(S)OC[C@H]1O[C@@H](n2ccc(N)nc2=O)C[C@@H]1OP(=O)(S)OC[C@H]1O[C@@H](n2cc(C)c(=O)[nH]c2=O)C[C@@H]1OP(=O)(S)OC[C@H]1O[C@@H](n2ccc(N)nc2=O)C[C@@H]1OP(=O)(S)OC[C@H]1O[C@@H](n2cc(C)c(=O)[nH]c2=O)C[C@@H]1OP(=O)(S)OC[C@H]1O[C@@H](n2cnc3c(=O)[nH]c(N)nc32)C[C@@H]1OP(=O)(S)OC[C@H]1O[C@@H](n2cc(C)c(=O)[nH]c2=O)C[C@@H]1O (some centres not stated) | inactive | inactive | – | Active | Active | Active | Active | inactive | –
